Reference: ChEMBL document CHEMBL1144766, “Discovery of quinolinediones exhibiting a heat shock response and angiogenesis inhibition” (J Med Chem, 2008)
Calls of active or inactive are those of the source. No cut-off for these calls is given here.

system: not listed separately; test: Cytotoxicity against human NCI60 cells; assay type: functional; conditions: not given

Which GI50 does the source give for `COc1cc2c(nc1-c1ccccc1)C(=O)C(N1CC1)=CC2=O` here?
The GI50 was 0.525 µM.

What about the LC50 of the same molecule?
The LC50 was 4.9 µM.

With `O=C1C(N2CC2)=CC(=O)c2nc(-c3ccc(-c4ccccc4)cc3)ccc21` as the molecule, how does the GI50 read?
Its GI50 is 7.94 µM.

What about the LC50 of the same molecule?
Its LC50 is 64.6 µM.

For `COCCCNC1=CC(=O)c2ccc(-c3ccccc3)nc2C1=O`, which GI50 is on record?
The GI50 was 5.5 µM.

What about the LC50 of the same molecule?
Its LC50 is 70.8 µM.

Which GI50 does the source give for `COCCCNC1=CC(=O)c2nc(-c3ccccc3)ccc2C1=O` here?
Its GI50 is 3.55 µM.

What about the LC50 of the same molecule?
Its LC50 is 66.1 µM.

Which GI50 does the source give for `COc1cc(CNC2=CC(=O)c3nc(-c4ccccc4)ccc3C2=O)cc(OC)c1OC` here?
Its GI50 is 2.34 µM.

What about the LC50 of the same molecule?
Its LC50 is 66.1 µM.

What does the source list for `O=C1C=C(N2CC2)C(=O)c2nc(-c3ccccc3)ccc21`?
GI50: 0.0851 µM; LC50: 17.8 µM

Which GI50 does the source give for `O=C1C(N2CC2)=CC(=O)c2nc(-c3ccccc3)ccc21` here?
Its GI50 is 0.0275 µM.

And the LC50?
The LC50 was 2.04 µM.

Which results are given for `O=C1C(NCc2ccccc2)=CC(=O)c2nc(-c3ccccc3)ccc21`?
GI50: 1.7 µM; LC50: 66.1 µM

Which GI50 does the source give for `COc1cc(-c2ccc3c(n2)C(=O)C=C(N2CC2)C3=O)cc(OC)c1OC` here?
The GI50 was 0.589 µM.

And the LC50?
The LC50 was 5.5 µM.

same assay, conditions: read-out: Log TGI (converted)

For `COc1cc2c(nc1-c1ccccc1)C(=O)C(N1CC1)=CC2=O`, which TGI is on record?
Its TGI is 1.66 µM.

For `O=C1C(N2CC2)=CC(=O)c2nc(-c3ccc(-c4ccccc4)cc3)ccc21`, which TGI is on record?
Its TGI is 26.9 µM.

Which TGI does the source give for `COCCCNC1=CC(=O)c2ccc(-c3ccccc3)nc2C1=O` here?
The TGI was 28.8 µM.

With `COCCCNC1=CC(=O)c2nc(-c3ccccc3)ccc2C1=O` as the molecule, how does the TGI read?
Its TGI is 19.1 µM.

With `COc1cc(CNC2=CC(=O)c3nc(-c4ccccc4)ccc3C2=O)cc(OC)c1OC` as the molecule, how does the TGI read?
Its TGI is 15.5 µM.

With `O=C1C=C(N2CC2)C(=O)c2nc(-c3ccccc3)ccc21` as the molecule, how does the TGI read?
Its TGI is 3.31 µM.

Which TGI does the source give for `O=C1C(N2CC2)=CC(=O)c2nc(-c3ccccc3)ccc21` here?
Its TGI is 0.324 µM.

For `O=C1C(NCc2ccccc2)=CC(=O)c2nc(-c3ccccc3)ccc21`, which TGI is on record?
Its TGI is 15.5 µM.

For `COc1cc(-c2ccc3c(n2)C(=O)C=C(N2CC2)C3=O)cc(OC)c1OC`, which TGI is on record?
The TGI was 1.78 µM.

target: Heat shock protein HSP 90-beta (Homo sapiens) (UniProt P08238); test: Binding affinity to N-terminal ATP binding site of Hsp90 at 100 uM after 30 mins; conditions: not given
Sequence (P08238 whole entry): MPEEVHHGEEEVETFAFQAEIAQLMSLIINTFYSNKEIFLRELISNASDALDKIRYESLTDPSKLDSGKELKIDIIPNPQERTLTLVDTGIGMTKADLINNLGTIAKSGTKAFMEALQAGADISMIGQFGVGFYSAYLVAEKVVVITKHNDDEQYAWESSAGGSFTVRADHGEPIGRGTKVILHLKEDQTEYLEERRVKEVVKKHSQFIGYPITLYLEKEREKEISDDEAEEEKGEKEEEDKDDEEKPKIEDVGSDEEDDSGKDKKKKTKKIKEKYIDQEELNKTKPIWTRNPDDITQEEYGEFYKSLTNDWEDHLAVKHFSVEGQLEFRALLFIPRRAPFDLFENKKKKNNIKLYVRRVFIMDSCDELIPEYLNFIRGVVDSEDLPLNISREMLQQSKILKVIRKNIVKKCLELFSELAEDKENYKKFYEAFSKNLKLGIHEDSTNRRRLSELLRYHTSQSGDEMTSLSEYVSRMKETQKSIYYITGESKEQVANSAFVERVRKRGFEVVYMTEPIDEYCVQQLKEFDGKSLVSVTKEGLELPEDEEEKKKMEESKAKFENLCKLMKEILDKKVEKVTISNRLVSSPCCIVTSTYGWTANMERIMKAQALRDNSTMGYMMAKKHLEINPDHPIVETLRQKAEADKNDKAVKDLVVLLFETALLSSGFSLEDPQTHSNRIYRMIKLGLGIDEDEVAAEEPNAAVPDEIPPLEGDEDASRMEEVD
Outline: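 Compounds were made up in DMSO at 35 mM (stock) just before use and added to whole cell lysates at 100 µM final. Lysates were held on ice for 30 min, then incubated with geldanamycin-derivatized agarose beads at 4 °C with rocking for 60 min. Beads were washed, and eluted proteins were run on gels and blotted for Hsp90. Loss of the Hsp90 band indicated competition.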

Which Activity does the source give for `Cc1cc2c(nc1-c1ccccc1)C(=O)C=C(N1CC1)C2=O` here?
Its Activity is “inactive”.

Which Activity does the source give for `COc1cc2c(nc1-c1ccccc1)C(=O)C(N1CC1)=CC2=O` here?
The Activity was “inactive”.

For `O=C1C(N2CC2)=CC(=O)c2nc(-c3ccc(-c4ccccc4)cc3)ccc21`, which Activity is on record?
The Activity was “inactive”.

For `COCCCNC1=CC(=O)c2ccc(-c3ccccc3)nc2C1=O`, which Activity is on record?
Its Activity is “inactive”.

With `COCCCNC1=CC(=O)c2nc(-c3ccccc3)ccc2C1=O` as the molecule, how does the Activity read?
Its Activity is “inactive”.

Which Activity does the source give for `COc1cc(CNC2=CC(=O)c3nc(-c4ccccc4)ccc3C2=O)cc(OC)c1OC` here?
Its Activity is “inactive”.

With `O=C1C=C(N2CC2)C(=O)c2nc(-c3ccccc3)ccc21` as the molecule, how does the Activity read?
Its Activity is “inactive”.

For `O=C1C(N2CC2)=CC(=O)c2nc(-c3ccccc3)ccc21`, which Activity is on record?
The Activity was “inactive”.

For `O=C1C(NCc2ccccc2)=CC(=O)c2nc(-c3ccccc3)ccc21`, which Activity is on record?
Its Activity is “inactive”.

Which Activity does the source give for `COc1cc(-c2ccc3c(n2)C(=O)C=C(N2CC2)C3=O)cc(OC)c1OC` here?
Its Activity is “inactive”.
